{"source": "paper PMC4153604", "about": "(European journal of medicinal chemistry, 2014)", "assay_type_in_all_cases": "cell-based", "key": {"[1]": {"tested_on": "MIA PaCa-2 cells", "assay": "Apoptosis assay, AO/EB staining", "settings": "0.5, 1 and 2 µM, 48 h, 5% FBS", "procedure,_shortened": "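MIA PaCa-2 cells (5 × 10^4 per chamber-slide well) exposed to test compound at 0.5, 1 and 2 µM for 48 h in medium with 5% FBS. Stained with AO/EB (10 µg/mL each) and imaged by fluorescence microscopy (x40, 480/30 nm excitation). Green intact nuclei scored as viable; orange-red, condensed nuclei as apoptotic. Images representative of triplicate experiments.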"}, "[2]": {"tested_on": "MIA PaCa-2 pancreatic cancer cells", "assay": "Cell viability, resazurin assay", "settings": "20 µM, 48 h, 5% FBS", "procedure,_shortened": "(§1)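 Cell lines were maintained at 37°C, 5% CO2 to about 80% confluence: BxPC-3 in RPMI 1640, MIA PaCa-2 in DMEM, each with 10% FBS and penicillin/streptomycin. Trypsinized cells were plated at 1 × 10^4/well in 5% FBS medium and treated with 0–20 µM for 48 h. Resazurin (0.02% in DPBS) was added; fluorescence (ex 560/em 590 nm) was read after 2 h. EC50 came from nonlinear regression.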"}, "[3]": {"tested_on": "BxPC-3 pancreatic cancer cells", "assay": "Cell viability, resazurin assay", "settings": "20 µM, 48 h, 5% FBS", "procedure,_shortened": "as §1"}, "[4]": {"settings": "listed as farnesylthiosalicylamide"}}}
{"smiles": "CC(C)=CCC/C(C)=C/CC/C(C)=C/CSC[C@H](NC(=O)CCCCCN1CCN(C)CC1)C(=O)NC1CCCCCCC1", "note": "[8e, L-((4-methylpiperazinyl)hexanoyl)-S-(trans, trans-farnesyl) cysteine cyclooctylamide]", "values": [{"measurement": "mode of cell death (AO/EB staining)", "setting": "[1]", "value": "signs of apoptosis were observed"}]}
{"smiles": "CC(C)=CCC/C(C)=C/CC/C(C)=C/CSc1ccccc1C(N)=O", "note": "[FTSA, S-t, t farnesylthiosalicylic amide]", "values": [{"measurement": "effect on viability of the cells", "setting": "[2]; [4]", "value": "ineffective"}, {"measurement": "effect on viability of the cells", "setting": "[3]; [4]", "value": "ineffective"}]}
{"smiles": "CC(C)=CCC/C(C)=C/CC/C(C)=C/CSc1ccccc1C(=O)O", "note": "[FTS, S-t, t farnesylthiosalicylic acid]", "values": [{"measurement": "effect on viability of the cells", "setting": "[2]; listed as salirasib", "value": "ineffective"}, {"measurement": "effect on viability of the cells", "setting": "[3]; listed as salirasib", "value": "ineffective"}]}
